We go through three compounds from ChEMBL document CHEMBL2150985, “Synthesis and antioxidant activity of 1,3,4-oxadiazole tagged thieno[2,3-d]pyrimidine derivatives” (Eur J Med Chem, 2012).

Common to all, as to type: functional
Test [1] can be described thus: Antioxidant activity assessed as inhibition of H2O2 radical scavenging activity at 75 ug/mL by spectrophotometric analysis relative to control. In short, it runs like this:
(§1)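 H2O2 (40 mM) prepared in phosphate buffer, pH 7.4. Compounds at […] in phosphate buffer were added to the H2O2 solution. Absorbance of the mixture was read at 230 nm, and percent H2O2 scavenging was calculated.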

Test [2] in a line: Antioxidant activity assessed as inhibition of H2O2 radical scavenging activity by spectrophotometric analysis. A digest of the protocol:
as §1

In test [3] the test system is Radical scavenging activity. In words: Antioxidant activity assessed as inhibition of DPPH free radical production at 50 ug/mL after 30 mins by spectrophotometric analysis relative to control. In short, it runs like this:
(§2)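 Test compound in methanol added to 0.004% (w/v) methanolic DPPH at a 1:4 volume ratio. Incubated 30 min at room temperature. Absorbance read against blank at 517 nm.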

Test [4] is described as follows: Antioxidant activity assessed as inhibition of H2O2 radical scavenging activity at 50 ug/mL by spectrophotometric analysis relative to control. A digest of the protocol:
as §1

Test [5] is described as follows: Antioxidant activity assessed as inhibition of H2O2 radical scavenging activity at 100 ug/mL by spectrophotometric analysis relative to control. In short, it runs like this: as §1
The subject of test [6] is Radical scavenging activity. In words: Antioxidant activity assessed as inhibition of DPPH free radical production at 25 ug/mL after 30 mins by spectrophotometric analysis relative to control. In short, it runs like this: as §2
A general note: The DPPH test is a chemical assay of radical scavenging.

Test [7] in a line: Antioxidant activity assessed as inhibition of H2O2 radical scavenging activity at 25 ug/mL by spectrophotometric analysis relative to control. A digest of the protocol: as §1
Test [8] is described as follows: Antioxidant activity assessed as inhibition of nitric oxide free radical production after 150 mins by Griess method. In short, it runs like this: (§3)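 NO generated from sodium nitroprusside (10 mM) in 0.2 M phosphate buffered saline, pH 7.4, with compound at […]. Incubated 150 min at 25 °C. An aliquot was mixed 1:1 with Griess reagent (1% sulfanilamide, 2% H3PO4, 0.1% naphthylethylenediamine dihydrochloride).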
(In general: The Griess reaction detects nitrite, a stable product of nitric oxide.)

A short description of test [9]: Antioxidant activity assessed as inhibition of nitric oxide free radical production at 100 ug/mL after 150 mins by Griess method relative to control. In short, it runs like this: as §3
Test [10] deals with Radical scavenging activity. As to the kind of experiment: Antioxidant activity assessed as inhibition of DPPH free radical production at 75 ug/mL after 30 mins by spectrophotometric analysis relative to control. A digest of the protocol: as §2
Test [11] relates to Radical scavenging activity. In words: Antioxidant activity assessed as inhibition of DPPH free radical production at 100 ug/mL after 30 mins by spectrophotometric analysis relative to control. In short, it runs like this: as §2
Test [12] in a line: Antioxidant activity assessed as inhibition of nitric oxide free radical production at 75 ug/mL after 150 mins by Griess method relative to control. In short, it runs like this: as §3
The subject of test [13] is Radical scavenging activity. As to the kind of experiment: Antioxidant activity assessed as inhibition of DPPH free radical production after 30 mins by spectrophotometric analysis. A digest of the protocol: as §2
A short description of test [14]: Antioxidant activity assessed as inhibition of nitric oxide free radical production at 25 ug/mL after 150 mins by Griess method relative to control. In short, it runs like this: as §3
A short description of test [15]: Antioxidant activity assessed as inhibition of nitric oxide free radical production at 50 ug/mL after 150 mins by Griess method relative to control. A digest of the protocol: as §3

In brackets after ≈: the same amount, converted by molar mass.

In general, inhibition refers to the relative decrease from the control value, in per cent. The IC50 is the concentration at which inhibition is half-maximal. Regarding `Cc1c(-c2nnc(-c3ccc(Cl)cc3)o2)sc2ncnc(Nc3ccc(Cl)cc3)c12`, the inhibition in test [1] amounted to 65.7%; in test [3] it was 68.4%; in test [4], 62.3%; in test [5], 69.8%; in test [6], 64.7%; in [7], 58.3%. The inhibition in test [9] was 79.4%; in test [10], 73.8%; in test [11], 77.5%; in test [12] it was 74.2%; in test [14] it was 68.4%; in [15], 70.6%. The IC50 worked out at 21.22 µg/mL (≈ 46.7 µM) in test [2], 18.27 µg/mL (≈ 40.2 µM) in test [8] and 19.31 µg/mL (≈ 42.5 µM) in test [13].

Take `O=C1O[C@H]([C@@H](O)CO)C(O)=C1O` [ASCORBIC ACID]: the inhibition in test [1] worked out at 82.4%; in [3], 83.5%; in [4], 78.6%; in test [5], 86.6%; in [6] it was 82.7%; in test [7], 76.4%. Further, the inhibition worked out at 90.4% in test [9]; 85.5% in [10]; 87.2% in test [11]; 88.3% in test [12]; 84.7% in test [14]; 86% in [15]. In addition, the values for the 50% inhibitory concentration (IC50) in [2], in test [8] and in test [13] were 16.35 µg/mL (≈ 92.8 µM), 14.75 µg/mL (≈ 83.7 µM) and 15.11 µg/mL (≈ 85.8 µM), respectively.

For `Cc1c(-c2nnc(-c3ccc(Cl)cc3)o2)sc2ncnc(Nc3ccc(F)cc3F)c12`, the inhibition was found to be 74.5% in [1]; 79.7% in test [3]; 71.7% in test [4]; 79.7% in [5]; 76.4% in [6]; 68.4% in test [7]. Further, the inhibition in test [9] came out at 86.2%; in test [10] it was 83.3%; in test [11] it was 85.8%; in [12], 84.6%; in test [14] it was 78.2%; in test [15], 83.3%. The concentration for half-maximal inhibition (IC50) was 18.26 µg/mL (≈ 40.1 µM) in [2], 15.98 µg/mL (≈ 35.1 µM) in test [8] and 16.35 µg/mL (≈ 35.9 µM) in [13].
